Source: ChEMBL document CHEMBL2331506, “Design, synthesis, antiviral and cytostatic evaluation of novel isoxazolidine nucleotide analogues with a carbamoyl linker” (Bioorg Med Chem, 2013)
Activity calls are given as the source filed them. How the calls were made is not given here.

Tests used:
MDCK = assay: Cytotoxicity against dog MDCK cells assessed as alteration of cell morphology up to 100 uM by microscopic analysis; type: cell-based, Canis lupus familiaris
In short: (§1)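 Uninfected host-cell cultures were exposed to compound and examined by microscopy. Cytotoxicity was expressed as the minimum cytotoxic concentration (MCC) causing a microscopically detectable alteration of normal cell morphology.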

[1] = Cytotoxicity against cat CRFK cells assessed as alteration of cell morphology up to 100 uM by microscopic analysis; type: cell-based, Felis catus; in short: as §1
Vero = assay: Cytotoxicity against african green monkey Vero cells assessed as alteration of cell morphology up to 100 uM by microscopic analysis; type: cell-based; conditions: chlorocebus sabaeus; in short: as §1
HeLa = assay: Cytotoxicity against human HeLa cells assessed as alteration of cell morphology up to 100 uM by microscopic analysis; type: cell-based; in short: as §1
HEL = assay: Cytotoxicity against human HEL cells assessed as alteration of cell morphology up to 100 uM by microscopic analysis; type: cell-based; in short: as §1
[2] = test system: Human immunodeficiency virus 2; assay: Antiviral activity against Human immunodeficiency virus 2 ROD infected in human CEM cells assessed as reduction of virus-induced giant cell formation at 250 uM after 4 to 5 days; type: functional, organism-based; conditions: CCRF-CEM
In short: (§2)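 CEM cells at 3 × 10^5 cells/mL were infected with HIV at 100 CCID50 per mL in the presence of compound dilutions. They were held 4–5 days at 37 °C in humidified CO2. Syncytium (giant cell) formation was scored microscopically, and EC50 was taken as the concentration inhibiting giant cell formation by 50%.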

[3] = test system: Human immunodeficiency virus 1; assay: Antiviral activity against Human immunodeficiency virus 1 3B infected in human CEM cells assessed as reduction of virus-induced giant cell formation at 250 uM after 4 to 5 days; type: functional, organism-based; conditions: CCRF-CEM; in short: as §2
Feline coronavirus = assay: Antiviral activity against Feline coronavirus infected in cat CRFK cells assessed as reduction of virus-induced cytopathogenicity at 250 uM; type: functional, organism-based
Felid alphaherpesvirus 1 = assay: Antiviral activity against Feline herpes virus infected in cat CRFK cells assessed as reduction of virus-induced cytopathogenicity at 250 uM; type: functional, organism-based
Influenza B virus = assay: Antiviral activity against Influenza B virus infected in dog MDCK cells assessed as reduction of virus-induced cytopathogenicity at 250 uM; type: functional, organism-based
In short: (§3)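 Confluent cell monolayers were infected with 100 CCID50 of virus while exposed to varying compound concentrations. Cytopathicity was scored once it was complete in untreated infected controls. EC50 was taken as the concentration that reduced virus-induced cytopathogenicity by 50%.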

Influenza A virus [4] = assay: Antiviral activity against Influenza A virus H3N2 infected in dog MDCK cells assessed as reduction of virus-induced cytopathogenicity at 250 uM; type: functional, organism-based; in short: as §3
Influenza A virus [5] = assay: Antiviral activity against Influenza A virus H1N1 infected in dog MDCK cells assessed as reduction of virus-induced cytopathogenicity at 250 uM; type: functional, organism-based; in short: as §3
Punta Toro virus = assay: Antiviral activity against Punta Toro virus infected in african green monkey Vero cells assessed as reduction of virus-induced cytopathogenicity at 250 uM; type: functional, organism-based
In short: (§4)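 Confluent monolayers (HEL fibroblasts, Vero, or HeLa cells as listed) were infected with 100 CCID50 of virus in the presence of varying compound concentrations. Virus-induced cytopathicity or plaque formation was scored once cytopathicity was complete in untreated infected controls. EC50 was taken as the concentration reducing cytopathogenicity or plaque formation by 50%.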

Sindbis virus = assay: Antiviral activity against Sindbis virus infected in african green monkey Vero cells assessed as reduction of virus-induced cytopathogenicity at 250 uM; type: functional, organism-based; in short: as §4
Coxsackievirus B4 = assay: Antiviral activity against Coxsackievirus B4 infected in african green monkey Vero cells assessed as reduction of virus-induced cytopathogenicity at 250 uM; type: functional, organism-based; in short: as §4
[6] = test system: Mammalian orthoreovirus 1; assay: Antiviral activity against Reovirus 1 infected in african green monkey Vero cells assessed as reduction of virus-induced cytopathogenicity at 250 uM; type: functional, organism-based; in short: as §4
Human respirovirus 3 = assay: Antiviral activity against Parainfluenza virus 3 infected in african green monkey Vero cells assessed as reduction of virus-induced cytopathogenicity at 250 uM; type: functional, organism-based; in short: as §4
[7] = test system: Respiratory syncytial virus; assay: Antiviral activity against Respiratory syncytial virus long infected in human HeLa cells assessed as reduction of virus-induced cytopathogenicity at 250 uM; type: functional, organism-based; in short: as §4
[8] = test system: Vesicular stomatitis virus; assay: Antiviral activity against Vesicular stomatitis virus infected in human HeLa cells assessed as reduction of virus-induced cytopathogenicity at 250 uM; type: functional, organism-based; in short: as §3
Human alphaherpesvirus 1 [9] = assay: Antiviral activity against thymidine kinase-deficient, ACV-resistant Herpes simplex virus 1 KOS infected in human HEL cells assessed as reduction of virus-induced cytopathogenicity at 250 uM; type: functional, organism-based; in short: as §3
[10] = test system: Vesicular stomatitis virus; assay: Antiviral activity against Vesicular stomatitis virus infected in human HEL cells assessed as reduction of virus-induced cytopathogenicity at 250 uM; type: functional, organism-based; in short: as §3
Human alphaherpesvirus 2 = assay: Antiviral activity against Herpes simplex virus 2 G infected in human HEL cells assessed as reduction of virus-induced cytopathogenicity at 250 uM; type: functional, organism-based; conditions: strain G; in short: as §4
Human alphaherpesvirus 1 [11] = assay: Antiviral activity against Herpes simplex virus 1 KOS infected in human HEL cells assessed as reduction of virus-induced cytopathogenicity at 250 uM; type: functional, organism-based; in short: as §4

CCOP(=O)(OCC)[C@@H]1C[C@H](C(=O)Nc2ccccc2Cl)ON1C (mixture of isomers)
Activity (MDCK): Non-toxic
Activity [1]: Non-toxic
Activity (Vero): Non-toxic
Activity (HeLa): Non-toxic
Activity (HEL): Non-toxic
inhibition [2]: inactive
inhibition [3]: inactive
inhibition (Feline coronavirus): inactive
inhibition (Felid alphaherpesvirus 1): inactive
inhibition (Influenza B virus): inactive
inhibition (Influenza A virus [4]): inactive
inhibition (Influenza A virus [5]): inactive
inhibition (Punta Toro virus): inactive
inhibition (Sindbis virus): inactive
inhibition (Coxsackievirus B4): inactive
inhibition [6]: inactive
inhibition (Human respirovirus 3): inactive
inhibition [7]: inactive
inhibition [8]: inactive
inhibition (Human alphaherpesvirus 1 [9]): inactive
inhibition [10]: inactive
inhibition (Human alphaherpesvirus 2): inactive
inhibition (Human alphaherpesvirus 1 [11]): inactive

CCOP(=O)(OCC)[C@@H]1C[C@H](C(=O)Nc2ccc(OC)c(OC)c2)ON1C (mixture of isomers)
Activity (MDCK): Non-toxic
Activity [1]: Non-toxic
Activity (Vero): Non-toxic
Activity (HeLa): Non-toxic
Activity (HEL): Non-toxic
inhibition [2]: inactive
inhibition [3]: inactive
inhibition (Feline coronavirus): inactive
inhibition (Felid alphaherpesvirus 1): inactive
inhibition (Influenza B virus): inactive
inhibition (Influenza A virus [4]): inactive
inhibition (Influenza A virus [5]): inactive
inhibition (Punta Toro virus): inactive
inhibition (Sindbis virus): inactive
inhibition (Coxsackievirus B4): inactive
inhibition [6]: inactive
inhibition (Human respirovirus 3): inactive
inhibition [7]: inactive
inhibition [8]: inactive
inhibition (Human alphaherpesvirus 1 [9]): inactive
inhibition [10]: inactive
inhibition (Human alphaherpesvirus 2): inactive
inhibition (Human alphaherpesvirus 1 [11]): inactive

CCOP(=O)(OCC)[C@H]1C[C@H](C(=O)Nc2ccc(OC)c(OC)c2)ON1C (mixture of isomers)
Activity (MDCK): Non-toxic
Activity [1]: Non-toxic
Activity (Vero): Non-toxic
Activity (HeLa): Non-toxic
Activity (HEL): Non-toxic
inhibition [2]: inactive
inhibition [3]: inactive
inhibition (Feline coronavirus): inactive
inhibition (Felid alphaherpesvirus 1): inactive
inhibition (Influenza B virus): inactive
inhibition (Influenza A virus [4]): inactive
inhibition (Influenza A virus [5]): inactive
inhibition (Punta Toro virus): inactive
inhibition (Sindbis virus): inactive
inhibition (Coxsackievirus B4): inactive
inhibition [6]: inactive
inhibition (Human respirovirus 3): inactive
inhibition [7]: inactive
inhibition [8]: inactive
inhibition (Human alphaherpesvirus 1 [9]): inactive
inhibition [10]: inactive
inhibition (Human alphaherpesvirus 2): inactive
inhibition (Human alphaherpesvirus 1 [11]): inactive

CCOP(=O)(OCC)[C@H]1C[C@H](C(=O)Nc2cc(OC)c(OC)c(OC)c2)ON1C (mixture of isomers)
Activity (MDCK): Non-toxic
Activity [1]: Non-toxic
Activity (Vero): Non-toxic
Activity (HeLa): Non-toxic
Activity (HEL): Non-toxic
inhibition [2]: inactive
inhibition [3]: inactive
inhibition (Feline coronavirus): inactive
inhibition (Felid alphaherpesvirus 1): inactive
inhibition (Influenza B virus): inactive
inhibition (Influenza A virus [4]): inactive
inhibition (Influenza A virus [5]): inactive
inhibition (Punta Toro virus): inactive
inhibition (Sindbis virus): inactive
inhibition (Coxsackievirus B4): inactive
inhibition [6]: inactive
inhibition (Human respirovirus 3): inactive
inhibition [7]: inactive
inhibition [8]: inactive
inhibition (Human alphaherpesvirus 1 [9]): inactive
inhibition [10]: inactive
inhibition (Human alphaherpesvirus 2): inactive
inhibition (Human alphaherpesvirus 1 [11]): inactive

CCOP(=O)(OCC)[C@H]1C[C@H](C(=O)Nc2cc(OC)c(OC)cc2C#N)ON1C (mixture of isomers)
Activity (MDCK): Non-toxic
Activity [1]: Non-toxic
Activity (Vero): Non-toxic
Activity (HeLa): Non-toxic
Activity (HEL): Non-toxic
inhibition [2]: inactive
inhibition [3]: inactive
inhibition (Feline coronavirus): inactive
inhibition (Felid alphaherpesvirus 1): inactive
inhibition (Influenza B virus): inactive
inhibition (Influenza A virus [4]): inactive
inhibition (Influenza A virus [5]): inactive
inhibition (Punta Toro virus): inactive
inhibition (Sindbis virus): inactive
inhibition (Coxsackievirus B4): inactive
inhibition [6]: inactive
inhibition (Human respirovirus 3): inactive
inhibition [7]: inactive
inhibition [8]: inactive
inhibition (Human alphaherpesvirus 1 [9]): inactive
inhibition [10]: inactive
inhibition (Human alphaherpesvirus 2): inactive
inhibition (Human alphaherpesvirus 1 [11]): inactive

CCOP(=O)(OCC)[C@@H]1C[C@H](C(=O)Nc2cc(OC)c(OC)cc2C#N)ON1C (mixture of isomers)
Activity (MDCK): Non-toxic
Activity [1]: Non-toxic
Activity (Vero): Non-toxic
Activity (HeLa): Non-toxic
Activity (HEL): Non-toxic
inhibition [2]: inactive
inhibition [3]: inactive
inhibition (Feline coronavirus): inactive
inhibition (Felid alphaherpesvirus 1): inactive
inhibition (Influenza B virus): inactive
inhibition (Influenza A virus [4]): inactive
inhibition (Influenza A virus [5]): inactive
inhibition (Punta Toro virus): inactive
inhibition (Sindbis virus): inactive
inhibition (Coxsackievirus B4): inactive
inhibition [6]: inactive
inhibition (Human respirovirus 3): inactive
inhibition [7]: inactive
inhibition [8]: inactive
inhibition (Human alphaherpesvirus 1 [9]): inactive
inhibition [10]: inactive
inhibition (Human alphaherpesvirus 2): inactive
inhibition (Human alphaherpesvirus 1 [11]): inactive

CCOP(=O)(OCC)[C@H]1C[C@H](C(=O)Nc2cc(OC)c(OC)cc2C(C)=O)ON1C (mixture of isomers)
Activity (MDCK): Non-toxic
Activity [1]: Non-toxic
Activity (Vero): Non-toxic
Activity (HeLa): Non-toxic
Activity (HEL): Non-toxic
inhibition [2]: inactive
inhibition [3]: inactive
inhibition (Feline coronavirus): inactive
inhibition (Felid alphaherpesvirus 1): inactive
inhibition (Influenza B virus): inactive
inhibition (Influenza A virus [4]): inactive
inhibition (Influenza A virus [5]): inactive
inhibition (Punta Toro virus): inactive
inhibition (Sindbis virus): inactive
inhibition (Coxsackievirus B4): inactive
inhibition [6]: inactive
inhibition (Human respirovirus 3): inactive
inhibition [7]: inactive
inhibition [8]: inactive
inhibition (Human alphaherpesvirus 1 [9]): inactive
inhibition [10]: inactive
inhibition (Human alphaherpesvirus 2): inactive
inhibition (Human alphaherpesvirus 1 [11]): inactive

CCOP(=O)(OCC)[C@@H]1C[C@H](C(=O)Nc2cc(OC)c(OC)cc2C(C)=O)ON1C (mixture of isomers)
Activity (MDCK): Non-toxic
Activity [1]: Non-toxic
Activity (Vero): Non-toxic
Activity (HeLa): Non-toxic
Activity (HEL): Non-toxic
inhibition [2]: inactive
inhibition [3]: inactive
inhibition (Feline coronavirus): inactive
inhibition (Felid alphaherpesvirus 1): inactive
inhibition (Influenza B virus): inactive
inhibition (Influenza A virus [4]): inactive
inhibition (Influenza A virus [5]): inactive
inhibition (Punta Toro virus): inactive
inhibition (Sindbis virus): inactive
inhibition (Coxsackievirus B4): inactive
inhibition [6]: inactive
inhibition (Human respirovirus 3): inactive
inhibition [7]: inactive
inhibition [8]: inactive
inhibition (Human alphaherpesvirus 1 [9]): inactive
inhibition [10]: inactive
inhibition (Human alphaherpesvirus 2): inactive
inhibition (Human alphaherpesvirus 1 [11]): inactive
